Test results taken from ChEMBL document CHEMBL1177719 (J Med Chem, 2010).
Activity calls are given as the source filed them. The calls are words filed in the database; no cut-off is given here.

What was measured:
RAW264.7 [1] = assay: Inhibition of LPS-induced COX2 expression in mouse RAW264.7 cells at 34 uM treated 15 mins before LPS challenge measured after 18 hrs by immunoblotting; assay type: functional, cell-based
Outline: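 RAW 264.7 cells pretreated with samples 15 min, then LPS 1 μg/mL for 18 h. Lysates (30 μg protein) run on 8% SDS-PAGE, transferred to PVDF, probed with primary and HRP secondary antibodies, ECL detection. β-actin internal control; band density quantified relative to the LPS-only control; duplicate experiment.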

[2] = target: T1, Prostaglandin G/H synthase 1 (Ovis aries) (UniProt P05979); assay: Inhibition of sheep seminal vesicles COX1 assessed as PGE2 production at 34 uM after 10 mins by ELISA relative to control
T1 sequence (whole entry): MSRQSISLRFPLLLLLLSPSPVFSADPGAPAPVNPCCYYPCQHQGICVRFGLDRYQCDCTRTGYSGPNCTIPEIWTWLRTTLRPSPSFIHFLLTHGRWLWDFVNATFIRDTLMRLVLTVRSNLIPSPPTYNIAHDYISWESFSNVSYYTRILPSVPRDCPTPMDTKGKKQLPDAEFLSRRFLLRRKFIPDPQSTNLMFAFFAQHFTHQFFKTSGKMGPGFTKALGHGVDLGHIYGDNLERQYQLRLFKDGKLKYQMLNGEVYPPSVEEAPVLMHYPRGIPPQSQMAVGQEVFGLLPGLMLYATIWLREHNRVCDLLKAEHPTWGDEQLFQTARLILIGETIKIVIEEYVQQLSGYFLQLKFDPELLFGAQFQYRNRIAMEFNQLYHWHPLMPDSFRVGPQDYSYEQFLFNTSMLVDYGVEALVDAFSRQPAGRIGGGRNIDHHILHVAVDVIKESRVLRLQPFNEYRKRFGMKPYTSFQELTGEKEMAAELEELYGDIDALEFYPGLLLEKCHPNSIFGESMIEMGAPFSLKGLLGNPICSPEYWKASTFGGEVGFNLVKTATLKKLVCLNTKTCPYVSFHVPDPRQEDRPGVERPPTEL
Outline: (§1)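 Sheep seminal vesicle COX-1; reaction started with arachidonic acid, 10 min at room temperature, stopped with 27.8 μM indomethacin. PGE₂ quantified by competitive ELISA (PGE₂-acetylcholinesterase tracer, Ellman's reagent, 412 nm) against a PGE₂ standard curve. Result as % of solvent control; IC₅₀ from dose-response curves.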

HL-60 = assay: Cell cycle arrest in human HL60 cells assessed as accumulation at sub-G1 phase at 34 uM after 24 hrs by flow cytometry; assay type: functional
Outline: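 HL-60 cells (2 × 10⁵/well) exposed to samples for 24 h, then stained with NIM-DAPI nuclear isolation medium. Read by flow cytometry under UV excitation; percentage of cells in subG₁ taken from the DNA histogram.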

[3] = target: T2, Nitric oxide synthase, inducible (Mus musculus, UniProt P29477)
T2 sequence (P29477 whole entry): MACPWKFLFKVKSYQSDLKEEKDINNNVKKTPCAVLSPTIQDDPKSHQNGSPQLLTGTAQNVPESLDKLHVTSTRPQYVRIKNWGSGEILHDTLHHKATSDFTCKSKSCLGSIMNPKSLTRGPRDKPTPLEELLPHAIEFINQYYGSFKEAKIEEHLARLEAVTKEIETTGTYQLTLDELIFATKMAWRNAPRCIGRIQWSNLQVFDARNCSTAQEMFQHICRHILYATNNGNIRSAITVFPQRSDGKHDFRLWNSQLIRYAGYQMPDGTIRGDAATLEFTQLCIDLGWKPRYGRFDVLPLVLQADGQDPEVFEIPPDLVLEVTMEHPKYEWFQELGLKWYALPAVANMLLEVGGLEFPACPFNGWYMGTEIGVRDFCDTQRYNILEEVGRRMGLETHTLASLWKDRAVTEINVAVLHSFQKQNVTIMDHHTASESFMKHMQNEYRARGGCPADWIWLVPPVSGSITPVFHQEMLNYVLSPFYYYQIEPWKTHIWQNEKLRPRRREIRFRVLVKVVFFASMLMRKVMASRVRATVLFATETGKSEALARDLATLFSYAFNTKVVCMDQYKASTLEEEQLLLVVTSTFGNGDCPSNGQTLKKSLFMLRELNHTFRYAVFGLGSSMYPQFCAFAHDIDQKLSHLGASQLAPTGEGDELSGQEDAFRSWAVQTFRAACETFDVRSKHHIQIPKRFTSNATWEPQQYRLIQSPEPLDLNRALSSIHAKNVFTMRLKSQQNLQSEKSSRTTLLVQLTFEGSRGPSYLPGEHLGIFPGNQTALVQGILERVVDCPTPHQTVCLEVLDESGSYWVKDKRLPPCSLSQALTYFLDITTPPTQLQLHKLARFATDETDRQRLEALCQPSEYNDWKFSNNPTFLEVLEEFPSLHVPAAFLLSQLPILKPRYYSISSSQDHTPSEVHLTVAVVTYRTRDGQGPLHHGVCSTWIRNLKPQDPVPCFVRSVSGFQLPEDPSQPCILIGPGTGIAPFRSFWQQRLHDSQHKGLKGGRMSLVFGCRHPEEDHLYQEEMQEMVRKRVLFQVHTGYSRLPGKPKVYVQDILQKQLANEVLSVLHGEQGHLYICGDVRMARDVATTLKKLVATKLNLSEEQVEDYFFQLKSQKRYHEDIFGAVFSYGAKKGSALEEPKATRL

MCF7 = assay: Cellular uptake in human MCF7 cells assessed per millions cells at 50 uM after 24 hrs by LC/MS/MS analysis; assay type: ADME, cell-based; conditions: mcf7, 24 h
HEK293 [4] = assay: Inhibition of TNF-alpha-induced NF-kappaB activity expressed in HEK293 cells at 34 uM after 48 hrs by luciferase reporter gene assay relative to control; assay type: cell-based
Outline: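 Stably transfected 293 cells carrying an NFκB response element–luciferase reporter, exposed to TNFα plus compound for 48 h, then assayed for luciferase. Activity expressed as % of TNFα-treated control. IC₅₀ from five serial dilutions, mean of two experiments.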

[5] = target: T3, Prostaglandin G/H synthase 1 (Ovis aries, UniProt P05979); assay: Inhibition of sheep seminal vesicles COX1 assessed as PGE2 production after 10 mins by ELISA; outline: as §1
T3 sequence (P05979 whole entry): T1 sequence (whole entry)

KB = assay: Cytotoxicity against human KB cells assessed as cell survival at 20 ug/ml after 72 hrs by sulforhodamine B method; assay type: functional; conditions: read-out: Activity
Outline: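 Sulforhodamine B assay. KB or MCF7 cells plated with samples and held 72 h at 37 °C, 5% CO₂. Fixed 1 h in 10% trichloroacetic acid, stained with 0.4% SRB in 1% acetic acid, dye taken up in 10 mM Tris.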

RAW264.7 [6] = assay: Inhibition of LPS-induced iNOS expression in mouse RAW264.7 cells at 34 uM treated 15 mins before LPS challenge measured after 18 hrs by Western blotting; assay type: functional, cell-based
Outline: (§2)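 RAW 264.7 cells pretreated 15 min with compound (34 μM), then LPS 1 μg/mL for 18 h. Lysates (30 μg protein) run on 8% SDS-PAGE and transferred to PVDF. Blocked in 5% milk/TBST, probed for iNOS and COX-2 with HRP secondary, ECL detection, β-actin internal control. Band density relative to LPS-treated control; duplicate experiments.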

HEK293 [7] = assay: Cytotoxicity against human HEK293 cells at 34 uM; assay type: cell-based; conditions: hek293, 34 µM
[8] = Antioxidant activity assessed as nitric oxide scavenging activity at 60 uM; assay type: functional
Outline: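 Compounds diluted tenfold in PBS and incubated with sodium nitroprusside (final compound 60 μM, SNP 5 mM) for 3 h at room temperature. Nitrite measured by Griess reagent, absorbance 540 nm. % inhibition given as average of triplicates ± standard deviation.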

[9] = Antioxidant activity assessed as DPPH scavenging activity at 340 uM after 30 mins; assay type: functional
[10] = target: NAD(P)H dehydrogenase [quinone] 1 (Mus musculus) (UniProt Q64669); assay: Induction of quinone reductase 1 in mouse Hepa 1c1c7 cells assessed as drug level required to double enzyme activity by MTT assay
Chain of NAD(P)H dehydrogenase [quinone] 1 (Mus musculus) (Q64669 whole entry): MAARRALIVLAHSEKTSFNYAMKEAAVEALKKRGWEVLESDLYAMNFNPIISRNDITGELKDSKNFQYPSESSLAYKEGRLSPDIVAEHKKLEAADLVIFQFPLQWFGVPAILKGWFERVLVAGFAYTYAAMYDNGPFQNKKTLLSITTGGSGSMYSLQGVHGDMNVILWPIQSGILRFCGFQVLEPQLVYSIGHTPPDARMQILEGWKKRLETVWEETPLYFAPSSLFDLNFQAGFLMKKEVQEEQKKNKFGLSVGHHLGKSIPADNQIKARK

Aromatase = target: T4, Aromatase (Homo sapiens, UniProt P11511); conditions: read-out: INH
T4 sequence (P11511 whole entry): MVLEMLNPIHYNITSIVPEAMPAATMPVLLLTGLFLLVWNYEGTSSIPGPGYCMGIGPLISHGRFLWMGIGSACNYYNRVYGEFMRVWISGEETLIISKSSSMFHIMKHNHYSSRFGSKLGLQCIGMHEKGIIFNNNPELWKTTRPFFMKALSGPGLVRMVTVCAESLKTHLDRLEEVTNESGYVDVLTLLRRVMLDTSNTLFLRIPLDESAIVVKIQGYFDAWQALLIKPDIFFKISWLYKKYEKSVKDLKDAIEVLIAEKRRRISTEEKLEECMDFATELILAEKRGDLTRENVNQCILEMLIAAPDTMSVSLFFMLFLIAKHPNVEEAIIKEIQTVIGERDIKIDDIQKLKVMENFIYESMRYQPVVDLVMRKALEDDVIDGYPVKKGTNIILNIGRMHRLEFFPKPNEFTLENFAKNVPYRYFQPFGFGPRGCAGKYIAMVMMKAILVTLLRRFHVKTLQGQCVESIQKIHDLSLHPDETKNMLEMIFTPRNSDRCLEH

[11] = target: T5, Nitric oxide synthase, inducible (Mus musculus) (UniProt P29477); assay: Inhibition of iNOS-mediated nitric oxide production in LPS-stimulated mouse RAW 264.7 cells at 34 uM pretreated 30 mins before LPS challenge measured after 20 hrs by Griess reaction method relative to control; assay type: cell-based
T5 sequence (whole entry): T2 sequence (P29477 whole entry)

RAW264.7 [12] = assay: Inhibition of LPS-induced COX2 expression in mouse RAW264.7 cells at 34 uM treated 15 mins before LPS challenge measured after 18 hrs by Western blotting relative to control; assay type: functional; outline: as §2
[13] = target: T5, Nitric oxide synthase, inducible (Mus musculus); assay: Inhibition of iNOS-mediated nitric oxide production in mouse RAW 264.7 cells at 34 uM pretreated 30 mins measured after 20 hrs by Griess reaction method relative to control; assay type: cell-based
Outline: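 RAW 264.7 macrophages seeded at 1 × 10⁵ cells/well for 24 h. Compounds in phenol red-free DMEM added 30 min before LPS (1 μg/mL), then 20 h further incubation. Nitrite in medium measured by Griess reagent at 540 nm against a sodium nitrite standard curve; inhibition at 34 μM.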

Compound | inhibition (RAW264.7 [1]) | inhibition [2] [%] | Activity (HL-60) [%] | IC50 [3] [µM] | Drug uptake (MCF7) [pmol] | inhibition (HEK293 [4]) [%] | IC50 [5] [µM] | viability at 20 µg/mL (KB) [%] | inhibition (RAW264.7 [6]) | Activity (HEK293 [7]) | Activity [8] [%] | inhibition [9] [%] | CD [10] [µM] | inhibition at 34 µM (Aromatase) [%] | inhibition [11] [%] | fold change (FC) (RAW264.7 [12]) | Activity [13]
Oc1ccc(/C=C/c2cc(O)cc(O)c2)cc1 [RESVERATROL] | inactive | 75.2 | 24.9 | 15 | 54.7 | 75.7 | 6.65 | 47.8 | Active | Non-toxic |  |  |  |  |  |  | 
O=S(=O)([O-])Oc1ccc(/C=C/c2cc(O)cc(OS(=O)(=O)[O-])c2)cc1.[K+].[K+] | inactive | 23.3 |  |  |  | 53.4 |  |  |  | Non-toxic | 0 | 6.8 | > 10.1 | 22.5 | 41.7 | 0.6 | inactive
